High-throughput results (PubChem BioAssay)
Hits are enriched below; roughly 1.2% of the tested compounds scored in any of these assays.
TNAP inh no acc: blocks human TNAP activity with no phosphate acceptor present. purified TNAP, CDP-star luminescence, 30 min. inhibition, % at 20 µM. 200,000 compounds, 0.26% hits. AID 1012;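 active = tissue-nonspecific alkaline phosphatase inhibition above about 50% at 20 µM in the single-dose screen, limit read from the data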;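 also: 0% = DMSO negative control and 100% = EDTA positive control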
Target sequence (P05186 whole entry, looked up): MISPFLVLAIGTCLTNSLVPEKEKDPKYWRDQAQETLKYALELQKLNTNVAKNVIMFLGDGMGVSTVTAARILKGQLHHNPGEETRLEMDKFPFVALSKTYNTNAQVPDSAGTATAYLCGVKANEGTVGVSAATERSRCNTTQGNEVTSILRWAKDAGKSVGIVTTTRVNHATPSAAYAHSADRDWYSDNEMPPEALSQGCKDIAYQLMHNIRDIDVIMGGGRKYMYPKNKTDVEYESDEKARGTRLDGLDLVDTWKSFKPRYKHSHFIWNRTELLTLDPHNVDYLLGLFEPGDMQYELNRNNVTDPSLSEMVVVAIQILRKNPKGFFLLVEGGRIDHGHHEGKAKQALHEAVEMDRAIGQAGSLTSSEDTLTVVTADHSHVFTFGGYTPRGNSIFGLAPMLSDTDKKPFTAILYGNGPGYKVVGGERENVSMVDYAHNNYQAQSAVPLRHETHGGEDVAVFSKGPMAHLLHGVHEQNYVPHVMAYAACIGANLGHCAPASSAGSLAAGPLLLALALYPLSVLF
Efa HMGR inh: blocks class II HMG-CoA reductase of Enterococcus faecalis; purified E. faecalis HMGR, NADPH absorbance 340 nm kinetic; inhibition, % at 10 µM; 190,000 compounds, 0.41% hits; AID 1066;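 active = inhibition above a set limit, the median over all tested compounds plus 3 SD, cut at about 9.5% in these data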;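 also: enzyme runs in reverse so mevalonate oxidation gives rising NADPH absorbance; 0% = complete reaction with DMSO and 100% = background rate lacking mevalonate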
TNAP inh hi DEA: blocks human TNAP under high phosphate acceptor concentration; P05186; purified TNAP, CDP-star luminescence, 1 M DEA; inhibition, % at 20 µM; 200,000 compounds, 0.03% hits;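 active = over 50% inhibition of tissue-nonspecific alkaline phosphatase at 20 µM in the single-dose screen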;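 also: plate controls were DMSO wells for no effect and EDTA-quenched wells as full inhibition for full effect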
INS promoter inh: TRM-6 insulin promoter activity inhibition | TRM-6 cells, insulin promoter-eGFP reporter, imaging; reporter expression induced with tamoxifen | inhibition, % at 2 µM | 130,000 compounds, 0.9% hits | AID 1273;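 active = inhibition above the mean plus 3 SD, with well images judged a real hit on visual review, cut at about 60% in these data, passing the limit was not always enough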
TNAP act hiacc: TNAP (human) activation, high acceptor | AID 1136 | activation factor at 20 µM | purified TNAP, CDP-star luminescence, 1 M DEA, 30 min; active compounds read high; 0 = EDTA background, 1 = DMSO-only activity | P05186 | 200,000 tested, under 10 active;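 active = activation factor at least 2 at 20 µM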
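Test system – human TNAP · Doses – 20 µM single point · Incubation – 30 min, room temperature · Signal – luminescent substrate turnover signal · Read-out basis – activation factor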
Starred values were filed as active, the others as inactive; . = no result given; ! = a repeat was not active.

SMILES	TNAP inh no acc	Efa HMGR inh	TNAP inh hi DEA	INS promoter inh	TNAP act hiacc
COc1ccc(C2SCCN2C(=O)c2ccc([N+](=O)[O-])cc2)cc1 (stereo unspecified)	-11	-3	-3	-36	1
N=C(N)SCc1ccccn1	51*	-6	-2	29	1
CCC(C)(C(=O)NC1CCCCC1)N(Cc1ccco1)C(=O)Cc1cccs1 (stereo unspecified)	18	1	7	-45	0.9
O=C(C1CC1)N1CCCC(c2ccc(Cl)cc2)=N1	8	10*	2	-64	1
CCCCn1c(N)c(NCCC(C)C)c(=O)[nH]c1=O	-11	-6	-3	82*	1
COc1ccc(CN2CCC(CO)(Cc3ccccc3C(F)(F)F)CC2)c(F)c1	-11	10*	-7	.	1.1
Cn1c(CN2CCCCC2)nc2cc(NC(=O)c3ccc(Cl)cc3)ccc21	-5	-3	-4	25	1
Cc1nc2ccc(NC(=O)N3CCSCC3)cc2s1	-12	-1	-3	-34	1
CC(c1ccco1)N(C(=O)c1ccccc1NS(=O)(=O)c1ccc(Cl)c([N+](=O)[O-])c1)c1ccccn1 (stereo unspecified)	-6	-8	-6	-17	1.1
CC(C)OC(=O)NCCOC(=O)Nc1cccc(Cl)c1	-6	0	-5	64	1
CCOC(=O)C1CCC(CNCc2ccccc2C)CC1 (stereo unspecified)	-8	9.8*	-2	.	1
CC(C)CNC(=O)CSc1ccc(Cl)cc1	-7	37*	-1	-8	1
O=C1COc2ccc(C(=O)CSc3nnc(Cc4cccs4)n3-c3ccccc3)cc2N1	-12	-6	-3	71*	1
COC(=O)Nc1[nH]ncc1[N+](=O)[O-]	13	1	-4	.	1
CCC(=NC(C)c1ccccc1)c1c(O)n(C)c(=O)n(C)c1=O (stereo unspecified)	-11	-1	-5	81*	1
Cn1nc([N+](=O)[O-])nc1Sc1nnnn1-c1ccc(C(=O)O)cc1	-4	17*	-5	.	1
O=C(O)c1ccc(Nc2ncc([N+](=O)[O-])cc2[N+](=O)[O-])cc1	-6	-5	5	.	0.9
Cc1cc(Cl)c(S(=O)(=O)N2CCN(c3ccccn3)CC2)cc1OCC(N)=O	-7	3	-4	.	1
COc1cc(C(c2c(C)[nH][nH]c2=O)c2c(C)[nH][nH]c2=O)ccc1OS(=O)(=O)c1ccccc1	29	-2	72*	.	0.3
COc1ccc(Cn2c(C)c(C)c(C#N)c2NC(=O)Nc2cccc(Cl)c2)cc1	-11	-1	0	-19	1
CCNc1ccc(C(=O)OC(C(=O)NC(N)=O)C(C)C)cc1[N+](=O)[O-] (stereo unspecified)	-1	-6	4	-30	1
COc1ccc(COCC(O)CN2CC(C)OC(C)C2)cc1OC (stereo unspecified)	-9	-3	-3	-16	1
Cc1cccc(NC(=O)C(=O)NCc2ccc3c(c2)OCO3)c1C	-2	10*	2	5	1
COc1ccc(S(=O)(=O)Nc2ccc(O)c(Sc3ncn[nH]3)c2)cc1	79*	-5	5	56	0.9
CCC(C)(C)C(=O)Nc1cc([N+](=O)[O-])ccc1F	-24	12*	-2	-13	1
SMILES	TNAP inh no acc	Efa HMGR inh	TNAP inh hi DEA	INS promoter inh	TNAP act hiacc
CCN(CC)CC(=O)Nc1ccc(/C(C)=N/NC2=NCCN2)cc1	-10	9.7*	-3	36	1
CSc1ccc(CN2CCN(C(=O)c3ccncc3)CC2)cc1	-10	-5	-6	.	1.1
O=c1cc(CSc2nnc(Nc3ccccc3F)s2)nc2sccn12	52*	-1	0	.	1
COc1ccc(-n2cc(C(=O)O)c3ccccc3c2=O)cc1	15	1	1	-76	1
CCC(C)c1ccccc1OCCn1ccnc1 (stereo unspecified)	-4	-2	-5	4	1.1
O=C(Cn1cnc2ccccc2c1=O)Nc1ccc(-c2nnc3n2CCCCC3)cc1	-3	5	-1	93*	1
CCCc1ccc(OCC(=O)Nc2cc(S(=O)(=O)CC)ccc2O)cc1	-6	10*	-8	.	1.1
CSC1=NSC2=NC(=O)/C(=C\c3cccs3)C(=N)N12	-11	-4	-2	79*	1
CCOc1ccc(S(=O)(=O)N2CCCC2)cc1	-8	-5	-4	10	1
COc1ccc(-c2nc(C#N)c(N3CCC(C(N)=O)CC3)o2)cc1OC	-8	0	-4	75*	1
Cc1cc(Nc2ccc(Cl)cc2)nc(N)n1	-10	6	-4	-14	1
CC(=O)Nc1ccc(S(=O)(=O)N(Cc2ccccc2)c2ccccc2F)cc1	-3	0	3	.	1
c1ccc2[nH]c(-c3ccnc4ccccc34)nc2c1	0	-2	-5	86*!	1
O=C(O)c1cc(-c2ccc(N3CCOCC3)cc2)nn1-c1ccccc1Cl	-9	21*	-2	-53	1
O=C(Nc1ccsc1C(=O)NC1CC1)c1ccccc1	-1	-7	-1	85*	1
CC1=CC(=O)C=C(C)C1=NOc1ccc([N+](=O)[O-])cc1	-19	-6	-3	100*	1
COC(=O)c1cc(C(=O)c2cc(Br)ccc2O)coc1=N	8	-1	2	-30	1
Cc1nn(C)c(C)c1/C=N/N=C1\CCC2C3CCc4cc(O)ccc4C3CCC12C (stereo unspecified)	-5	0	-2	-91	1
COc1ccc(C(=O)Nc2nc(C)cc(C)n2)cc1	-5	-1	4	58	1
COc1ccc(NC(=O)C(=S)NC2CCCCC2)cc1	-99	-5	-3	.	1
CC(C)Cc1nn2c(N)c(/C=C3\C=Nc4ccccc43)c(=O)nc2s1	83*	-1	17	-305	0.8
CCOC(=O)CSCC(=O)Nc1c(C(=O)C2CC2)oc2ccccc12	-5	-4	-1	55	1
O=C(Nc1cccs1)Nc1ccc(F)cc1F	-12	-4	2	63	1
CC(=O)Nc1ccc(NS(=O)(=O)c2ccc(Cl)c(C(=O)O)c2)cc1	-6	-9	0	79*	1
O=C(Nc1nnc(COc2ccc(Cl)cc2)s1)c1cccs1	-16	-2	-4	80*	1
SMILES	TNAP inh no acc	Efa HMGR inh	TNAP inh hi DEA	INS promoter inh	TNAP act hiacc
Cc1ccc(C(=O)NC2(C(Cl)Cl)N=C(c3ccccc3)N=C2N)cc1 (stereo unspecified)	-4	9.7*	0	-6	1
CC(=O)Nc1ccc(S(=O)(=O)N(CCO)Cc2ccccc2)cc1	-13	-3	-3	29	1
Cc1cccc(-n2nc(C)cc2N)c1	-10	-21	1	-14	1
COC(=O)c1c(NC(=O)CN2CCC3(O)CCCCC3C2c2cc(OC)ccc2OC)sc(C)c1C (stereo unspecified)	-2	0	-4	64*	1
Nc1nc(CN2CCN(Cc3ccc4c(c3)OCO4)CC2)nc(Nc2ccccc2)n1	10	-2	5	-27	0.9
CS(=O)(=O)N(CC(=O)Nc1ccccc1Cl)c1ccc(Cl)cc1	-7	2	-6	14	1.1
CC(C)Sc1nsc2nc(=O)c(/C=C3\C=Nc4ccccc43)c(N)n12	62*	-2	31	.	0.7
